Experimental data as given in the RNAGym collection of RNA variant scans (doi:10.1002/anie.201605470).

B1: Osa-1-4 twister ribozyme (parent)
chain: CCGCCUAACACUGCCAAUGCCGGUCCCAAGCCCGGAUAAAAGUGGAGGGGGCGG

Variants of: B1
Experiment: self-cleavage, relative activity (ratio to wild type); higher = more cleavage; co-transcriptional
In short: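 In vitro transcription at 37 °C for 2 h allowed the twister ribozyme to cleave itself as it was made. Its 54-nucleotide Oryza sativa template had been synthesised with 97 % wild-type base and 1 % of each other base at the 48 positions downstream of the cleavage site. A template-switching oligonucleotide was used for reverse transcription, followed by PCR amplification and deep sequencing. Whether reads carried upstream sequence set the cleavage status, and relative activity is the fraction cleaved normalised to wild type.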

Variant | self-cleavage
C14A G54A | 0.1
C14A G54C | 0.06
C14A G54U | 0.22
C14G C52A | 0.14
C14G C52U | 0.18
C14G C52G | 0.13
C14U C21U | 0.39
C14U C21A | 0.12
C14U C21G | 0.06
C14U G42A | 0.09
C14U G42U | 0.03
C14U G42C | 0.06
C14G U12C | 0.09
C14G U12A | 0.09
C14G U12G | 0.06
C15A U24G | 0.02
C15A U24C | 0.08
C15A U24A | 0.05
C15A G42U | 0.05
C15A G42C | 0.08
C15A G42A | 0.12
C15A C20G | 0.06
C15A C20A | 0.52
C15A C20U | 0.65

Variant | self-cleavage
C14U C31U | 0.06
C14U C31A | 0.03
C14U C31G | 0.06
C14U C9A | 0.12
C14U C9U | 0.41
C14U C9G | 0.2
C15A G51C | 0.04
C15A G51A | 0.1
C15A G51U | 0.07
C14U G30U | 0.03
C14U G30A | 0.79
C14U G30C | 0.03
C15A U37A | 0.51
C15A U37C | 0.59
C14U G49U | 0.06
C14U G49A | 0.05
C14U G49C | 0.05
C14A G45C | 0.01
C14A G45U | 0.03
C14A G45A | 0.04
C14A U43A | 0.06
C14A U43G | 0.07
C14A U43C | 0.06
C14A G53C | 0.02

Variant | self-cleavage
C14A G53U | 0.05
C14A G53A | 0.06
C14U G23A | 0.06
C14U G23C | 0.04
C14U G23U | 0.03
C15A G34C | 0.11
C15A G34U | 0.14
C15A G34A | 0.23
C14G G51C | 0.04
C14G G51U | 0.04
C14G G51A | 0.08
C15A G30C | 0.04
C15A G30A | 0.02
C15A G30U | 0.03
C15A U12A | 0.11
C15A U12C | 0.07
C15A U12G | 0.15
C14G G45A | 0.04
C14G G45C | 0.03
C14G G45U | 0.03
C14G G23C | 0.04
C14G G23U | 0.03
C14G G23A | 0.08
C15A U18C | 0.58

Variant | self-cleavage
C15A U18G | 0.49
C15A U18A | 0.51
C14G G53A | 0.09
C14G G53U | 0.06
C14G G53C | 0.04
C14G C21G | 0.05
C14G C21A | 0.09
C14G C21U | 0.16
C14U C32U | 0.06
C14U C32G | 0.04
C14U C32A | 0.04
C15A G44A | 0.11
C15A G44C | 0.33
C15A G44U | 0.19
C15A C27U | 0.07
C15A C27G | 0.04
C15A C27A | 0.16
C15A C25U | 0.08
C15A C25A | 0.07
C15A C25G | 0.04
C14G G13U | 0.05
C14G G13C | 0.01
C14G G13A | 0.07
C14A G44C | 0.06

Variant | self-cleavage
C14A G44U | 0.05
C14G G34C | 0.09
C14G G34U | 0.06
C14G G34A | 0.13
C15A G54U | 0.43
C15A G54C | 0.11
C15A G54A | 0.19
C15A G23U | 0.05
C15A G23A | 0.08
C15A G23C | 0.03
C14A G50C | 0.08
C14A G50U | 0.07
C14A G50A | 0.09
C14U G19C | 0.03
C14U G19U | 0.05
C14U G19A | 0.09
C14G G30A | 0.07
C14G G30U | 0.14
C14G G30C | 0.64
C14U G47U | 0.06
C14U G47A | 0.07
C14U G47C | 0.06
C14G U37G | 0.25
C14G U37C | 0.19

Variant | self-cleavage
C14G U37A | 0.27
C14G | 0.21
C14U | 0.63
C15A C21A | 0.15
C15A C21U | 0.46
C15A C21G | 0.07
C14U U12A | 0.09
C14U U12G | 0.05
C14U U12C | 0.09
C15A G45A | 0.05
C15A G45C | 0.04
C15A G45U | 0.04
C14G C32U | 0.04
C14G C32G | 0.08
C14G C32A | 0.03
C14G G49C | 0.03
C14G G49U | 0.03
C14G G49A | 0.04
C14G G54U | 0.3
C14G G54C | 0.06
C14G G54A | 0.1
C14U U24C | 0.05
C14U U24A | 0.04
C14U U24G | 0.02

Variant | self-cleavage
C14U C20U | 0.48
C14U C20G | 0.05
C14U C20A | 0.51
C15A C32G | 0.07
C15A C32A | 0.08
C15A C32U | 0.07
C14A G47C | 0.03
C14A G47U | 0.05
C14A G47A | 0.04
C14U G22A | 0.21
C14U G22U | 0.11
C14U G22C | 0.04
C14A U12C | 0.05
C14A U12A | 0.08
C14A U12G | 0.06
C15A C26G | 0.06
C15A C26U | 0.12
C15A C26A | 0.05
C14G G47C | 0.04
C14G G47A | 0.05
C14G G47U | 0.04
C14G C26G | 0.07
C14G C26A | 0.03
C14G C26U | 0.07

Variant | self-cleavage
C14G U43C | 0.07
C14G U43A | 0.09
C14G U43G | 0.06
C14G G44A | 0.23
C14G G44C | 0.07
C14G G44U | 0.08
C14A U24C | 0.04
C14A U24A | 0.03
C14A U24G | 0.02
C14U U37G | 0.74
C14U U37A | 0.5
C14U U37C | 0.57
C14U C15G | 0.07
C14U C15U | 0.09
C14U C15A | 0.08
C15A G50C | 0.14
C15A G50U | 0.23
C15A G50A | 0.38
C14G C9A | 0.04
C14G C9U | 0.08
C14G C9G | 0.16
C14U G53A | 0.11
C14U G53U | 0.09
C14U G53C | 0.05

Variant | self-cleavage
C15A G13C | 0.04
C15A G13U | 0.02
C15A G13A | 0.04
C14U G51U | 0.05
C14U G51C | 0.04
C14U G51A | 0.12
C14G C20A | 0.17
C14G C20G | 0.16
C14G C20U | 0.22
C15A C9G | 0.14
C15A C9U | 0.19
C15A C9A | 0.14
C14U U43C | 0.09
C14U U43G | 0.09
C14U U43A | 0.12
C14A G48U | 0.02
C14A G48C | 0.02
C14A G48A | 0.02
C15A G49A | 0.05
C15A G49C | 0.04
C15A G49U | 0.05
C14U G13U | 0.02
C14U G13A | 0.03
C14U G13C | 0.02

Variant | self-cleavage
C14U G54U | 0.47
C14U G54A | 0.17
C14U G54C | 0.12
C14A U18A | 0.09
C14A U18C | 0.11
C14A U18G | 0.11
C14U G35U | 0.21
C14U G35A | 0.43
C14U G35C | 0.07
C14G G22C | 0.07
C14G G22A | 0.07
C14G G22U | 0.07
C14G C27A | 0.03
C14G C27U | 0.07
C14G C27G | 0.07
C15A G19C | 0.38
C15A G19A | 0.92
C15A G19U | 0.82
C14U G50C | 0.1
C14U G50A | 0.35
C14U G50U | 0.18
C14U C52U | 0.52
C14U C52A | 0.21
C14U C52G | 0.28

Variant | self-cleavage
C14G G50U | 0.1
C14G G50C | 0.08
C14G G50A | 0.13
C15A G47U | 0.06
C15A G47A | 0.06
C15A G47C | 0.04
C14G G42C | 0.06
C14G G42A | 0.09
C14G G42U | 0.02
C14U G45U | 0.06
C14U G45C | 0.04
C14U G45A | 0.04
C14G C31G | 0.15
C14G C31A | 0.02
C14G C31U | 0.05
C14G C25A | 0.03
C14G C25G | 0.07
C14G C25U | 0.12
C15A | 0.61
C14U C25U | 0.1
C14U C25G | 0.06
C14U C25A | 0.06
C14U C33A | 0.04
C14U C33U | 0.08

Variant | self-cleavage
C14U C33G | 0.03
C14U G44U | 0.14
C14U G44C | 0.33
C14U G44A | 0.59
C14U G34A | 0.15
C14U G34C | 0.08
C14U G34U | 0.11
C14A G51C | 0.02
C14A G51A | 0.06
C14A G51U | 0.04
C14U C27U | 0.06
C14U C27G | 0.06
C14U C27A | 0.05
C14G C33A | 0.04
C14G C33G | 0.05
C14G C33U | 0.07
C14G C15U | 0.06
C14G C15G | 0.22
C14G C15A | 0.06
C14G U18G | 0.27
C14G U18A | 0.16
C14G U18C | 0.15
C15A G35U | 0.35
C15A G35A | 0.48

Variant | self-cleavage
C15A G35C | 0.09
C14A U37C | 0.12
C14A U37A | 0.07
C14A U37G | 0.15
C15A C52A | 0.23
C15A C52U | 0.57
C15A C52G | 0.32
C14G G35C | 0.04
C14G G35A | 0.07
C14G G35U | 0.06
C15A C31G | 0.05
C15A C31A | 0.03
C15A C31U | 0.09
C14G G19C | 0.04
C14G G19U | 0.08
C14G G19A | 0.24
C14A G49A | 0.02
C14A G49C | 0.01
C14A G49U | 0.03
C14G U24C | 0.04
C14G U24A | 0.04
C14G U24G | 0.02
C14G G48A | 0.03
C14G G48U | 0.03

Variant | self-cleavage
C14G G48C | 0.04
C15A G48U | 0.04
C15A G48C | 0.04
C15A G48A | 0.05
C14U C26A | 0.03
C14U C26U | 0.11
C14U C26G | 0.07
C14U G48A | 0.05
C14U G48U | 0.05
C14U G48C | 0.05
C14U U18G | 0.53
C14U U18A | 0.5
C14U U18C | 0.51
C15A G22A | 0.2
C15A G22C | 0.03
C15A G22U | 0.09
C15A C33A | 0.07
C15A C33U | 0.09
C15A C33G | 0.03
C15A G53U | 0.1
C15A G53C | 0.06
C15A G53A | 0.14
